System: MS2 coat protein
Experiment: apparent Kd, MS2 coat protein; higher = weaker binding; RNA-MaP array; FMN 200 µM where present
Procedure, shortened: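 Two titrations, one without ligand and one with constant ligand, were run with SNAP-549-labelled MS2 coat protein from 0.7 or 1.5 nM, doubling to 3 µM. The targets were designs transcribed by stalled E. coli RNA polymerase on Illumina sequencing-chip clusters, in 100 mM Tris-HCl pH 7.5, 80 mM KCl, 4 mM MgCl2, BSA, DTT, yeast tRNA and Tween-20. The apparent Kd is the median of filtered per-cluster binding-curve fits, with green signal normalised to red-channel RNA signal and control-cluster median Fmax.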

[1] = designed as: OFF switch for flavin mononucleotide, no ligand
[2] = ligand present: flavin mononucleotide, designed as: OFF switch for flavin mononucleotide
[3] = designed as: ON switch for flavin mononucleotide, no ligand
[4] = ligand present: flavin mononucleotide, designed as: ON switch for flavin mononucleotide

Sequence | apparent Kd [1] [nM] | apparent Kd [2] [nM] | apparent Kd [3] [nM] | apparent Kd [4] [nM]
CCUGCACAUGAGGAUCACCCAUGUCAGGAUAUCUCGCCGUCGGCUUGCCGACGGUAUUAGAGAAGGGACACGGG | 29.3 | 26 | – | –
UUUAUUUAGGCAGGAUAUACAUGUAUAUAUAAUUUUUUAUAUAUUAUUACAUGAGGAUCACCCAUGUAGAAGGGCCUUAUUAUA | 41.9 | 54.7 | – | –
UAAAUGUGAGGAUAUUCGUUGAACUCGGAGACGAGUUUAACGGAGAAGGCACAUGAGGAUCACCCAUGUUCCUU | 20.4 | 211 | – | –
GGAUGACAAAGUCAUCCAUAACGAACAUGAGGAUCACCCAUGUAGGAUAUGCUACUCAAAGAGUAGCAGAAGGACAUGUGCCUU | 36 | 239 | – | –
ACAUUUAAUACAGGAUAUGUUAGUAUACAGUAGAUUGGUUAUUACAUAAUAACAGAAGGGUAGAACAUGAGGAUCACCCAUGUA | – | – | 217 | 106
UCGAGCAGGGAAUGGACGCUGAAGUAGGAUAUCCGCGUGGCCGUCCACAUGAGGAUCACCCAUGUGGAGAAGGGCUACAGCGAA | 5.5 | 5.63 | – | –
GUAGCAUACCGAGGAUAUUCAUACCGGAAACGGACAUGAGGAUCACCCAUGUUUAGAAAUAAUUGGGAGAAGGCGGAAUGCUAC | – | – | 232 | 44.7
AAACAUGUCCGAGGAUAUCUGGAAACAUUUUCAAGAGAAGGCGGACAUGAGGAUCACCCAUGUCUCUCCUCAUCAACCACAAAU | 8.83 | 56.2 | – | –
AAAACACAUGAGGAUCACCCAUGUGAGGAUAUCGUGCAGUAGACGAAAGUCUACUGCACGAGAAGGCACAAGGA | 49 | 81.3 | – | –
GCGUAUAUAUGUUUUAUUUAACAGUCAGAAGGUGAUAAUACGACAUGAGGAUCACCCAUGUAAUUCAAGGAUAUGAUCUUACGC | – | – | 117 | 20.1
UUUUAACAUGAGGAUCACCCAUGUGAGGAUAUCGAAAUUUAUAUUUAUAUUAAUUUUACGAGAAGGCACAUUUU | 112 | 125 | – | –
UGUCGGAGCGGAGGAUAUUACAUGAGGAUCACCCAUGUAUGAACCAAUAGCUGGAAACAGCAAUGUAAGAAGGCUGCUCCGACA | 9.67 | 131 | – | –
GGUUGGCGAGGAUAUACAUGAGGAUCACCCAUGUGGUCCUGUGGCUGAUCUUGCCUAUGUAGAAGGCGCAAAUC | 35.7 | 280 | – | –
CGUUUCAUGUCAGGAUAUCCGCGCAGCUUUACGCACGAUAUAAGGGAGCUUGGAGAAGGGACAUGAGGAUCACCCAUGUGCCUC | 8.6 | 12.4 | – | –
UGGUACUAGGGAGGAUAUGGGAAGAUACAUGAGGAUCACCCAUGUUUAAGAAUGCCGAGAGGCAACUAGAAGGCCCUACUACCU | – | – | 294 | 20.6
UUUACAUGAGGAUCACCCAUGUCUGUCACCCAUGUGUGCAAUCAGGAUAUGAUCUCAAGAAUGAAUUAGAAGGGAUAACAUGAG | – | – | 182 | 194
AGUACUCAAAGAGUACCCAUACGGACAUGAGGAUCACCCAUGUAGGAUAUGCUACUCAAAGAGUAGUAGAAGGACAUAUACCUC | 8.91 | 15.7 | – | –
AUAUCUCUGUAAGGAUAUAGAUGGUAUACGCCUCCGACAUGAGGAUCACCCAUGUUAUAUUUUGUCUAGAAGGUACAGUGUCGG | – | – | 656 | 292
UUUAAGUCAGGAUAUCGUUAAUUUAAUUAAUUAUUUUAAUUCGAGAAGGGACAUGAGGAUCACCCAUGUAAUUU | 36.8 | 60.2 | – | –
GUUUUUUUUAGUUCAUACUAUUUGAUAGAAGGUGAAAUAUAGACAUGAGGAUCACCCAUGUAAUUCAAGGAUAUGUAGUUACUC | – | – | 40.6 | 32.7
CGUAACUACAUAGGAUAUUGAUACAUGAGGAUCACCCAUGUUAUAGGGAUUAGUAUAAUAUUAAGCAAGAAGGAUGAAGUUACG | – | – | 23.4 | 14.8
UGUGCGUUGAUCUUCGAUCGGUGUACAUGAGGAUCACCCAUGUAGGAUAUUCAAAGACGCAGAUAGGAGAAGGACAUCGGAUUA | 19.2 | 17.2 | – | –
UUUUUACAUGAGGAUCACCCAUGUCAGGAUAUGAUUAUAUUUUAUUAUUUUAUUUUUUUCAGAAGGGACUAUUA | 117 | 56.9 | – | –
GCCGAAAGUGUGAGGAUAUACCUAUGGAUACAUAGGUAGAAGGCACAUGAGGAUCACCCAUGUCCAAUAACGGC | 205 | 647 | – | –
CUGAUGUGAGGAUAUCUAAAAGAAACUGGGCAAAUACCCAGAGAGAAGGCACAUGAGGAUCACCCAUGUAACGA | 21.3 | 86.8 | – | –
GGCGAACAGGCUAACAUGAGGAUCACCCAUGUGGACUCAUGGUAGGAUAUCGGGAAGGAGGAAACCGAGAAGGGCCGGUGAGCA | – | – | 202 | 43.6
UGUGUGUGUGUGAGGAUAUCGGGCCCGAAAGGGCCCGAGAAGGCACAUGAGGAUCACCCAUGUAAGCGCGCGCG | 321 | 108 | – | –

Source: the EternaBench riboswitch data
